The list is a sample of the results.
HKDC1 act: increases human hexokinase HKDC1 activity. activity change, negative = activation, % at 20 µM. 340,000 tested, 0.056% active. Q2TB90. recombinant HKDC1, G6PDH/diaphorase resazurin fluorescence; hits give low values;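 active = activation of 40% or more at 20 µM, a change of -40% or lower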
Target sequence (Q2TB90 whole entry, looked up): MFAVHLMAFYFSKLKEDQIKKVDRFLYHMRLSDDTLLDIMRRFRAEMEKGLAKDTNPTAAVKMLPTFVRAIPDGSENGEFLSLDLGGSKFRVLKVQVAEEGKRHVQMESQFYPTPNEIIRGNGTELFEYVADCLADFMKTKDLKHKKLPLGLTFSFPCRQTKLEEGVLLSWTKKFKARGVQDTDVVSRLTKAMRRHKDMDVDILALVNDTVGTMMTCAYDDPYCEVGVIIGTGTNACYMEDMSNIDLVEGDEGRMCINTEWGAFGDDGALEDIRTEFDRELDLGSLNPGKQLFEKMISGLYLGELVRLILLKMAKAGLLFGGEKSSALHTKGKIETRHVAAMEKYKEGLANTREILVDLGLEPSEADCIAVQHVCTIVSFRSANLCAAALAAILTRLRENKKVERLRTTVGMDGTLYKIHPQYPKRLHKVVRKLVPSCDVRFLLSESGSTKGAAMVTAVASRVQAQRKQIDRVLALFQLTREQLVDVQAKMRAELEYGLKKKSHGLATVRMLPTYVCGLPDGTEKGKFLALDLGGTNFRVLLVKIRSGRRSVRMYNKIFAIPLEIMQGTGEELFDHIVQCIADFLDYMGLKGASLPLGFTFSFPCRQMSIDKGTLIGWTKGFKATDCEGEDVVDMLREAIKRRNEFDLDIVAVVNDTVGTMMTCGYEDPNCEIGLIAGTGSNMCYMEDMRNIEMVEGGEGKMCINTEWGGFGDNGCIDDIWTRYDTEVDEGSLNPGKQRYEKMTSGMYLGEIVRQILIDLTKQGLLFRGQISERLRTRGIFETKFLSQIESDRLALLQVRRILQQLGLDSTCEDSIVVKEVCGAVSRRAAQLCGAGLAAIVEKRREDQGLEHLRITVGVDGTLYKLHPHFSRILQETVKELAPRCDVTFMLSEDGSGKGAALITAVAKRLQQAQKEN
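Signal: coupled resazurin-to-resorufin fluorescence, Ex 525/Em 613 nm. Test system: in-house human HKDC1 enzyme, G6PDH and diaphorase coupling enzymes. Quantity: HKDC1 5 µg/mL. Timing: 90 min reaction at room temperature, dark.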
* = called active by the depositor.

SMILES	HKDC1 act
Cc1ccc2oc(C(=O)N3CCC(N4CCSCC4)CC3)c(C)c2c1	35.5
CCc1ccc(S(=O)(=O)/N=C2/C=C(Sc3ncn[nH]3)C(=O)c3ccccc32)cc1	71.3
COc1ccc(-c2cc3ccccc3[nH]2)cc1	38.5
COc1ccc(S(=O)(=O)/N=C2\C=C(Nc3ccc(O)cc3)C(=O)c3ccccc32)cc1	41.5
CC(=NNC(=S)N1CCN(C2CCCCCC2)CC1)c1ccccn1	-42.4*
Cc1ccc(C2=NN=C(NC(=O)CSc3nncn3C)SC2)cc1	-143.8*
Cc1onc(-c2ccccc2)c1C(=O)NNC(=S)NC(=O)c1ccc(Br)cc1	-51.2*
CC(=NNC(=S)N1CC2CCC(CC2)C1)c1cnccn1	-46.6*
Nc1ccc(N)c(C(=O)O)c1	36.0
O=C(O)c1ccccc1NS(=O)(=O)c1ccc(N/N=C/c2cccc(O)c2O)c([N+](=O)[O-])c1	36.4
COc1ccccc1NC(=S)NN=C(C)c1ccccn1	-40.8*
O=C1CSC(=S)N1Nc1ccccc1	-44.4*
CC(=NNC(=S)N1CC2CCC(CC2)C1)c1cccc(C)n1	-46.5*
O=C1C=CC(=O)c2c(O)c(CO)c(CO)c(O)c21	48.5
O=C(O)c1cccc(-c2ccc(/C=c3/sc4nc5ccccc5n4c3=O)o2)c1	47.9
CSc1nc(N(CCO)CCO)c2sc3nc(-c4ccco4)c4c(c3c2n1)CCC4	36.6
CCOc1ccc(/C=C2/SC(=S)N(CCC(=O)Nc3ccc(C(=O)O)cc3)C2=O)cc1	42.5
Cc1onc(C(=O)Nc2ccc(OC(F)(F)F)cc2)c1[N+](=O)[O-]	79.1
O=C(c1c[nH]c(C(=O)C(Cl)(Cl)Cl)c1)c1ccccc1F	37.4
CN(C)CC1CCC/C(=C\c2ccc(OC(=O)c3ccc(Cl)cc3)cc2)C1=O (stereo not drawn)	36.6
Cc1onc(-c2ccccc2)c1C(=O)NNC(=S)NC(=O)/C=C/c1cccs1	-57.2*
O=C(O)c1ccc(NC2=C(Cl)C(=O)c3ccccc3C2=O)cc1	-131.3*
CCOC(=O)C1=C(Cc2ccc(OC)cc2)C(=O)c2ccccc2C1=O	71.4
CSc1nc(N)nc2c1ncn2CC(=O)N[C@H](C)c1cccc2ccccc12	-55.5*
NC1=C(Br)C(=O)c2ncccc2C1=O	37.9
SMILES	HKDC1 act
CCOC(=O)N1CCN(c2cc(NCCC(=O)O)c3c4c(onc24)-c2ccccc2C3=O)CC1	37.1
O=S(=O)(c1ccc(NC(=S)NN=C(Cc2ccccc2)Cc2ccccc2)cc1)N1CCOCC1	-47.1*
COC(=O)c1ccc(NC(=O)CSc2n[nH]c(-c3ccncc3)n2)cc1	36.3
O=C1NC(=S)N/C1=C/c1cc2c(cc1[N+](=O)[O-])OCO2	-66.8*
O=C(CN1C(=O)/C(=C2/SC(=S)N(CCS(=O)(=O)O)C2=O)c2ccccc21)Nc1cccc(C(F)(F)F)c1	36.2
O=C(CNC(=O)c1ccc2c(c1)OCCO2)N/N=C/c1ccc(O)cc1O	-50.6*
O=C1C=C(N2CCCCC2)c2ccccc2C1=O	80.6
Cc1cc(C)c2c(=O)[nH]cnc2n1	64.4
O=c1[nH]c(=O)c2nc3c4ccccc4c4ccccc4c3nc2[nH]1	37.3
Cc1ccc(SSc2cc(C)ccc2N)c(N)c1	-44.3*
O=C1NC(=S)S/C1=C\C=C\c1ccc([N+](=O)[O-])o1	38.2
COc1cc(NS(=O)(=O)c2ccc(NC(=O)c3ccc(F)cc3)cc2)ncn1	-58.8*
Cn1c(/N=C/c2c(O)ccc3ccccc23)nc2ccccc21	53.7
S=C(NN=C(c1ccccc1)c1ccccn1)N(Cc1ccccn1)Cc1ccccn1	-46.0*
O=C(Nc1ccc2nc(-c3ccco3)c(-c3ccco3)nc2c1)NC1CC1	50.2
Cc1cc2cc(CN(Cc3cccs3)S(=O)(=O)c3ccc4c(c3)OCCO4)c(=O)[nH]c2cc1C	-47.0*
O=C1C(F)=CC(COC(c2ccccc2)(c2ccccc2)c2ccccc2)OC1n1cc(F)c(=O)[nH]c1=O (stereo not drawn)	39.9
CC1(C)Cc2ccccc2C2=NNC(=O)C2=N1	53.0
COc1cc(N=c2ssnc2Cl)c(OC)cc1Cl	-45.7*
COc1ccc(-c2oc(NC(=O)CCl)c(C#N)c2-c2ccc(OC)cc2)cc1	46.1
Cc1ccc2c(c1C)-c1c(ccc(C)c1C)C(=O)C2=O	38.0
O=C(C1=C(O)C(=O)N(c2nc3ccc(Cl)cc3s2)C1c1ccco1)c1ccco1 (stereo not drawn)	36.3
COc1cc(/C=C2\SC(=Nc3ccc(Cl)c(C(=O)O)c3)NC2=O)c(Br)c(Br)c1O	40.4
O=C1NC(=S)S/C1=C\c1ccc(SCc2ccco2)o1	50.6
O=C(CSc1n[nH]c(-c2cccnc2)n1)Nc1ccc([N+](=O)[O-])cc1Br	45.6
SMILES	HKDC1 act
O=C1CSC(=S)N1N=Cc1ccccc1O	-42.0*
O=[N+]([O-])c1ccc(NN=Cc2ccc(O)cc2O)nc1	37.1
CCc1nn2c(=O)cc(COc3ccc(/C=C4\C(=N)N5N=C(C)SC5=NC4=O)cc3)nc2s1	58.2
N#C/C(=C(/O)CCl)c1nc2c(s1)CCc1ccccc1-2	43.5
CN(C)c1ccc(C=c2c3cc(O)ccc3n3c2cc(-c2ccccc2)[n+]3C)cc1	55.5
NS(=O)(=O)c1ccc(N=Nc2c(=O)[nH]n3c(=O)c4c([nH]c23)CCCC4)cc1	39.6
Cc1ccc(C(=O)ONc2ccc(N=NC(=O)c3ccccc3O)cc2)cc1	65.0
CC1CCCN(C(=O)COC(=O)c2cc([N+](=O)[O-])ccc2N2CCOCC2)C1 (stereo not drawn)	41.3
Cc1cc2nc3ccc(=[N+](C)C)cc-3sc2cc1N	46.9
O=C1C=C(Nc2ccc(F)cc2)c2ccccc2C1=O	42.4
CC1C/C(=C/c2ccncc2)C(=O)/C(=C/c2ccncc2)C1 (stereo not drawn)	43.5
CN(C)c1ccc(Cc2cc3c(O)ccc(O)c3cc(Cc3ccc(N(C)C)cc3)c2=O)cc1	60.4
COC(=O)c1sc(NC(=O)CSc2nc3nc(C)cc(C)n3n2)c(C(=O)OC)c1C	35.3
COc1cc(/C=C2\SC(c3ccc(C)cc3)=NC2=O)cc(OC)c1O	47.5
Cc1nc(COC(=O)c2cc(O)c3ccccc3c2O)cs1	60.5
O=C1C=C(c2c(O)ccc3ccccc23)c2ccccc2C1=O	93.3
CC(C)c1nc2oc3c(NCC4CCCO4)ncnc3c2c2c1COC(C)(C)C2 (stereo not drawn)	40.0
Cc1cccc(NC2=C/C(=N/S(=O)(=O)c3cccs3)c3ccccc3C2=O)c1	53.1
Oc1ccc(O)c(Cc2nc3ccccc3s2)c1	45.4
CC(C)c1nc2oc3c(NCc4ccccn4)ncnc3c2c2c1COC(C)(C)C2	35.3
C=CCn1nc([N+](=O)[O-])nc1Sc1cccc2cccnc12	-46.5*
CC(=O)n1cc(N(C(=O)CCl)c2ccc(Cl)cc2)c2ccccc21	58.3
COc1ccc2cc(/C=N/NC(=O)c3c(Cl)cnn3C)c(Cl)nc2c1	-74.9*
CC(=O)NC1C(=O)N(CCN2CCOCC2)c2ccc(C)cc21 (stereo not drawn)	85.7
CC(C)C(=O)N(c1cc2sc(=O)oc2c2ccccc12)S(=O)(=O)c1cccs1	45.0
O=C(CNC(=O)c1ccncc1)N/N=C/c1ccc(O)cc1O	-40.6*
O=C(Nc1ccc2nc(-c3ccco3)c(-c3ccco3)nc2c1)N1CCN(c2ccccn2)CC1	56.9

Screens deposited in PubChem by Sanford-Burnham Center for Chemical Genomics.
